Reference: ChEMBL document CHEMBL1141565, “Discovery of disubstituted cyclohexanes as a new class of CC chemokine receptor 2 antagonists” (J Med Chem, 2008)

Experiments:
[1] = molecular target: T1, C-C chemokine receptor type 2 (Homo sapiens, UniProt P41597); test: Displacement of radiolabeled MCP1 from human CCR2 in PBMCs
Summary of the method: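 Competitive binding: test compound displaces radiolabeled MCP-1 from CCR2 on peripheral blood mononuclear cells. IC50 is given as mean ± SD when n = 2 and mean ± SEM when n > 2, with n the number of determinations.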

[2] = molecular target: T2, C-C chemokine receptor type 3 (Homo sapiens) (UniProt P51677); test: Binding affinity for human CCR3 at 10 uM
T2 sequence (whole entry): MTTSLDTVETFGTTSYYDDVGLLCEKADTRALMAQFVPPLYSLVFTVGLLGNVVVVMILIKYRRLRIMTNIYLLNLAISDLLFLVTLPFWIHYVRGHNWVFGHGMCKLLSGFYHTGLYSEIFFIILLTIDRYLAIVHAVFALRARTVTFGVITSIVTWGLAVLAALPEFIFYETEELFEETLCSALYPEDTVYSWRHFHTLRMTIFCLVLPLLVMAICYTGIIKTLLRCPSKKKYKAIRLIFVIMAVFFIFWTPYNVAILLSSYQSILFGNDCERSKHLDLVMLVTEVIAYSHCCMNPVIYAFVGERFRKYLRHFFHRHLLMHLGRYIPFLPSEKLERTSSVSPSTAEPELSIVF

Homo sapiens = species: Homo sapiens; test: Selectivity for human CCR2 over human CCR3
[3] = molecular target: T1, C-C chemokine receptor type 2; test: Binding affinity to wild type CCR2
[4] = Ratio of IC50 for wild type CCR2 to IC50 for CCR2 E291A mutant
[5] = molecular target: C-C chemokine receptor type 2 (Homo sapiens, UniProt P41597, E291A); test: Binding affinity to CCR2 E291A mutant
[6] = molecular target: T1, C-C chemokine receptor type 2; test: Antagonist activity at human CCR2 in PBMCs assessed as inhibition of MCP1-induced calcium flux; assay type: functional
[7] = Ratio of IC50 for wild type CCR2 to IC50 for CCR2 T292A mutant
[8] = molecular target: C-C chemokine receptor type 2 (Homo sapiens, UniProt P41597, T292A); test: Binding affinity to CCR2 T292A mutant
Chain of C-C chemokine receptor type 2 (Homo sapiens, UniProt P41597, T292A) (P41597 whole entry T292A): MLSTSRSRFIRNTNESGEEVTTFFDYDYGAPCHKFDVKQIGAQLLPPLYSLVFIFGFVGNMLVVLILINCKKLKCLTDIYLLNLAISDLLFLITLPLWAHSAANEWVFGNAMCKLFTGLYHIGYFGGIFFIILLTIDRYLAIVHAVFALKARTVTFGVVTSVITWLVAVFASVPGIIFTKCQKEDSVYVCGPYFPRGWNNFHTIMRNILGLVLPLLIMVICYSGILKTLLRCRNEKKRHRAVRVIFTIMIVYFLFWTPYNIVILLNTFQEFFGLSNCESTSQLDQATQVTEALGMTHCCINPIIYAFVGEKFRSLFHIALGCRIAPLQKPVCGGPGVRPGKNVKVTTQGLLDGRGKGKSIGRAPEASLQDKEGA

T1 sequence (P41597 whole entry): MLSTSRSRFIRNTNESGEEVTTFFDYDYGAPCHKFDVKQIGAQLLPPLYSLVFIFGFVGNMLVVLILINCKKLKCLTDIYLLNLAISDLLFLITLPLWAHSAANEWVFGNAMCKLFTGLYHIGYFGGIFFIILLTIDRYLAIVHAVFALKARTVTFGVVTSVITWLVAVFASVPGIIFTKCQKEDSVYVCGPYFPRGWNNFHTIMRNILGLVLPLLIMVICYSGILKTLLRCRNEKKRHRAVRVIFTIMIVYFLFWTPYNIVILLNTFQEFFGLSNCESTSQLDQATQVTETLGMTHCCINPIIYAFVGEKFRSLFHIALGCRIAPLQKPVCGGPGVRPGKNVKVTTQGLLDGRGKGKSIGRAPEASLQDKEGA
Chain of C-C chemokine receptor type 2 (Homo sapiens, UniProt P41597, E291A) (P41597 whole entry E291A): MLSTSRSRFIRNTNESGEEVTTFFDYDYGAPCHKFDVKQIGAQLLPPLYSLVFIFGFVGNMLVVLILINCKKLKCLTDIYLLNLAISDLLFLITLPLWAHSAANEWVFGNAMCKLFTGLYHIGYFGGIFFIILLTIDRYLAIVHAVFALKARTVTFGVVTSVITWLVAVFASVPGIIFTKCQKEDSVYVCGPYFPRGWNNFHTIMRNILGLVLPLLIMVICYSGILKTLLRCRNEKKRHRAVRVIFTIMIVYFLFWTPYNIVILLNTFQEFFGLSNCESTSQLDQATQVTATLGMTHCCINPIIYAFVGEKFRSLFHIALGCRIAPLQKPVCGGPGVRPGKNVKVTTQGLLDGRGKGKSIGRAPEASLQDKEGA

CC(C)c1ccc(CN[C@@H]2CCCC[C@@H]2NC(=O)CNC(=O)c2cccc(C(F)(F)F)c2)cc1 (racemic)
IC50 [1]: 360 nM | inhibition [2]: 55% | Selectivity ratio (Homo sapiens): 20

O=C(CNC(=O)c1cccc(C(F)(F)F)c1)N[C@H]1CCCC[C@@H]1NCc1ccc(Cl)cc1Cl (racemic)
IC50 [1]: 7860 nM

O=C(CNC(=O)c1cccc(C(F)(F)F)c1)N[C@H]1CCCC[C@H]1NCc1ccc(Cl)cc1 (racemic)
IC50 [1]: 790 nM | inhibition [2]: 24% | IC50 [3]: 268 nM | Selectivity ratio (Homo sapiens): 20 | Ratio IC50 [4]: 7.9 | IC50 [5]: 2120 nM

CS(=O)(=O)c1ccc(C(=O)N[C@@H]2CCCC[C@@H]2NC(=O)CNC(=O)c2cccc(C(F)(F)F)c2)cc1 (racemic)
IC50 [1]: 87 nM | inhibition [2]: 3%

NS(=O)(=O)c1ccc(C(=O)N[C@@H]2CCCC[C@@H]2NC(=O)CNC(=O)c2cccc(C(F)(F)F)c2)cc1 (racemic)
IC50 [1]: 21 nM | inhibition [2]: 39% | IC50 [6]: 42 nM

O=C(CNC(=O)c1cccc(C(F)(F)F)c1)N[C@H]1CCCC[C@@H]1NCc1ccc(Cl)cc1 (racemic)
IC50 [1]: 970 nM | inhibition [2]: 50%

Cc1ccc(C(=O)N[C@@H]2CCCC[C@@H]2NC(=O)CNC(=O)c2cccc(C(F)(F)F)c2)cc1 (racemic)
IC50 [1]: 550 nM | inhibition [2]: 57%

Cc1ccc(CN[C@@H]2CCCC[C@@H]2NC(=O)CNC(=O)c2cccc(C(F)(F)F)c2)c(C)c1 (racemic)
IC50 [1]: 2170 nM | inhibition [2]: 54%

Cc1ccc(CN2CC[C@@H](NC(=O)CNC(=O)c3cccc(C(F)(F)F)c3)C2)c(C)c1
Ratio IC50 [7]: 30

CSc1ccc(C(=O)N[C@@H]2CCCC[C@@H]2NC(=O)CNC(=O)c2cc(C(F)(F)F)ccc2NC(=O)NC(C)C)cc1
IC50 [1]: 5.1 nM | inhibition [2]: 37% | IC50 [3]: 7.5 nM | Ratio IC50 [7]: 40.5 | IC50 [8]: 304 nM | IC50 [6]: 18 nM | Ratio IC50 [4]: 0.5 | IC50 [5]: 3.7 nM

CSc1ccc(C(=O)N[C@@H]2CCCC[C@@H]2NC(=O)CNC(=O)c2cccc(C(F)(F)F)c2)cc1 (racemic)
IC50 [1]: 64 nM | inhibition [2]: 31% | IC50 [6]: 215 nM

O=C(CNC(=O)c1cccc(C(F)(F)F)c1)N[C@H]1CCCC[C@H]1NC(=O)c1ccc(I)cc1
IC50 [1]: 37 nM | inhibition [2]: 27% | IC50 [6]: 30 nM

Cc1ccc(C(=O)N[C@@H]2CCCC[C@@H]2NC(=O)CNC(=O)c2cccc(C(F)(F)F)c2)c(C)c1 (racemic)
IC50 [1]: 4130 nM | IC50 [3]: 4130 nM | Ratio IC50 [4]: 1.9 | IC50 [5]: 7850 nM

O=C(CNC(=O)c1cccc(C(F)(F)F)c1)N[C@H]1CCCC[C@H]1NCc1ccc(C(F)(F)F)cc1 (racemic)
IC50 [1]: 400 nM | inhibition [2]: 47% | Selectivity ratio (Homo sapiens): 20

Nc1ccc(C(F)(F)F)cc1C(=O)NCC(=O)N[C@H]1CCCC[C@H]1NC(=O)c1ccc(S(N)(=O)=O)cc1 (racemic)
IC50 [1]: 23 nM | inhibition [2]: 6% | IC50 [6]: 4.8 nM

O=C(CNC(=O)c1cccc(C(F)(F)F)c1)N[C@H]1CCCC[C@@H]1NC(=O)c1ccc(Cl)cc1 (racemic)
IC50 [1]: 12000 nM

Cc1cc(C)c(CN[C@H]2CCCC[C@@H]2NC(=O)CNC(=O)c2cccc(C(F)(F)F)c2)c(C)c1 (racemic)
IC50 [1]: 1190 nM

O=C(CNC(=O)c1cccc(C(F)(F)F)c1)N[C@H]1CCCC[C@H]1NCc1ccc(OC(F)(F)F)cc1 (racemic)
IC50 [1]: 530 nM | inhibition [2]: 50% | Selectivity ratio (Homo sapiens): 20

Cc1ccc(CN[C@H]2CCCC[C@@H]2NC(=O)CNC(=O)c2cccc(C(F)(F)F)c2)c(C)c1
IC50 [1]: 540 nM | inhibition [2]: 54%

NS(=O)(=O)c1ccc(C(=O)N[C@@H]2CCCC[C@@H]2NC(=O)CNC(=O)c2cc(C(F)(F)F)ccc2NC(=O)C2CCCCC2)cc1 (racemic)
IC50 [1]: 9 nM | inhibition [2]: 10% | IC50 [6]: 3.7 nM

Cc1ccc(CN(C)[C@H]2CCCC[C@@H]2NC(=O)CNC(=O)c2cccc(C(F)(F)F)c2)c(C)c1 (racemic)
IC50 [1]: 3010 nM
